# From PubChem
# The list is not random: actives were taken first. Their share in the collection is about 1.7%.
# Rtt109 Vps75: inhibitors of C. albicans Rtt109/Vps75 HAT, primary screen, biochemical, ThioGlo CoA-SH fluorescence, plate reader; Histone acetyltransferase RTT109 (Candida albicans (strain SC5314 / ATCC MYA-2876)), …; inhibition, % at 34.9 µM; purified Rtt109/Vps75, 4 h; actives 0.16% (n = 330,000);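 active = inhibition of at least 50% in every replicate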
# Target sequence (Q5AAJ8 whole entry, looked up): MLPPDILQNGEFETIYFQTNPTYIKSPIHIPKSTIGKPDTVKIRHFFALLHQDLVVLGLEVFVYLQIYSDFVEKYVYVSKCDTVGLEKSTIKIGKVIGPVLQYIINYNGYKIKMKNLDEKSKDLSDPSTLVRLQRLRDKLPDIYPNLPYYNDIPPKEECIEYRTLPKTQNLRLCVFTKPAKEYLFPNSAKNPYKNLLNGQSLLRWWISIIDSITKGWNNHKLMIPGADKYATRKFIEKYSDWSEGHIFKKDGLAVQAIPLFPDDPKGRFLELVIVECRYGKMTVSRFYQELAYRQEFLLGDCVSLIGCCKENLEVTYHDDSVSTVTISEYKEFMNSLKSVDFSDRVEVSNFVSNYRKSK
# FN deposit inh: inhibitors of fibronectin matrix deposition, primary screen, AH1F cells, Alexa488-fibronectin fluorescence, plate reader; AH1F fibroblasts, overnight; inhibition, % at 12.6 µM; actives 0.086% (n = 350,000);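 active = mean inhibition across replicates of 30% or more, regardless of how many single replicates reach that level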;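 note: positive control wells lacked labelled fibronectin entirely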
#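 Material: AH1F fibroblasts assembling fluorescent fibronectin matrix; amount: 10000 AH1F cells/well; medium: DMEM, 2% serum; reagent: Alexa488-fibronectin, 24 nM final in well; dosing: single compound dose, delivered by pin transfer; incubation: 1 h adhesion, overnight exposure; detection: fluorescence after three HBSS washes, excitation 485 nm, emission 525 nm; measure: fibronectin deposition inhibition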
# SKKanGAS inh: S. pyogenes SKKanGAS growth inhibitors in kanamycin, primary screen, streptokinase expression inhibitor project, SKKanGAS strain, BacTiter-Glo luminescence | inhibition, % at 7.5 µM | actives 1.3% (n = 300,000) | 6 h | AID 1662, 2009;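 active = mean replicate score, as percent of positive control median, at least 50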;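 note: strain carries kanamycin resistance gene driven by streptokinase promoter and grows in 40 µg/ml kanamycin; loss of luminescence reflects streptokinase promoter inhibition or plain growth inhibition; 0% = median of DMSO wells and 100% = positive control at its reference dose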
# PglD DTNB: C. jejuni PglD acetyltransferase inhibitors, primary screen, biochemical, DTNB colorimetric, single point | purified PglD enzyme, DTNB colorimetric CoA detection | inhibition, % at 12.5 µM | actives 0.098% (n = 360,000) | AID 602405, 2012; in the data active = inhibition above about 16%, passing the limit was not always enough
# CSC inhib: cancer stem cell viability inhibitors, primary screen, luminescence. AID 2717, 2010. cancer stem cell-like cells viability. inhibition, % at 7.5 µM. actives 1.1% (n = 300,000); in the data active = inhibition above about 75%; tested in HMLE shEcad cells
# PfHsp90 set2: growth inhibition of PfHsp90-expressing yeast, primary screen, antimalarial PfHsp90 inhibitor project, S. cerevisiae, BacTiter-Glo luminescence, single point, set 2. inhibition, % at 9.4 µM. actives 0.32% (n = 310,000). BacTiter-Glo ATP, 48 h; yeast lacking PDR1 and PDR3 efflux regulators. AID 504621, 2011;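 active = every replicate shows inhibition above about 80%, whatever the replicate mean, limit read from the data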;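 note: 0% = DMSO neutral controls and 100% = 20 µM radicicol positive controls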
# Numbers without * were called inactive; ? = inconclusive; / = no result given.
SMILES,Rtt109 Vps75,FN deposit inh,SKKanGAS inh,PglD DTNB,CSC inhib,PfHsp90 set2
O=C(COc1cccc(Cl)c1)NNC(=S)Nc1ccccc1,8,-2,-4,/,-3,-43
CCN1C(=O)C(CC(=O)Nc2ccc(F)cc2)N(CCCN2CCN(c3ccc(F)cc3)CC2)C1=S (stereo not drawn),6,-11,4,/,105*,/
CCOc1ccc(/C=N/NC(=O)c2[nH]ncc2Br)c(O)c1,-10,6,-8,/,87*,6
c1ccc(-c2noc(-c3ccccc3-c3ccccc3)n2)cc1,-7,6,75*,1,9,19
C[C@H](NC(=O)C[C@@H]1C=C[C@@H](NC(=O)Nc2ccc3c(c2)OCO3)[C@@H](CO)O1)c1ccccc1,/,2,/,/,/,/
CCOc1ccc(/C=N/Nc2cc(N3CCOCC3)ncn2)c(O)c1,/,26,/,-4,/,/
COc1ccc(N2CCN(C(=O)CNC(=O)Cc3ccc(Cl)cc3)CC2)cc1,4,4,-3,-5,2,-4
O=S(=O)(Nc1cc(Sc2cccc3cccnc23)c(O)c2ccccc12)c1ccccc1,/,8,91*,/,/,/
Cc1ccc(S(=O)(=O)N[C@@H]2C=C[C@H](CC(=O)NCCc3ccncc3)O[C@H]2CO)cc1,/,/,/,0,/,/
COc1ccccc1-c1sc2cc3c(cc2c1-c1ccc(O)cc1)OCO3,3,1,/,-2,/,107*
CCOc1cc2c3c(c1)C(C)=CC(C)(C)N3C(=O)C2=O,6,-7,7,-6,17,40
CCOC(=O)C1=C(C)Nc2nc3ccccc3n2C1c1ccncc1 (stereo not drawn),-7,14*,5,2,-2,3
Cc1ccc(NC(=S)N2CCCC(c3nc4ccccc4[nH]3)C2)cc1 (stereo not drawn),2,-1,14,/,-11,43
C[C@@H]1CN([C@@H](C)CO)C(=O)Cc2cc(NS(=O)(=O)c3cccs3)ccc2O[C@@H]1CN(C)Cc1ccc(Cl)c(Cl)c1,/,/,/,-3,/,/
O=c1[nH]c(NNC(=S)NC2CCCCC2)nc2c1C1(CCCC1)Cc1ccccc1-2,-3,-5,74*,/,?,-12
Cc1ccc(-c2csc3ncnc(-n4cnc5ccccc54)c23)cc1,4,15,3,-4,77*,8
C/C(=N\Nc1ncnc2sc(C)c(C)c12)c1ccccn1,3,14,-8,-2,/,104*
Cc1ccc(C(=O)NC(=S)N(C)C2CCCCC2)cc1Br,5,/,85*,-1,23,/
C[C@H]1CN([C@@H](C)CO)C(=O)Cc2cc(NS(C)(=O)=O)ccc2O[C@H]1CN(C)S(C)(=O)=O,/,/,/,3,/,/
CN1C(=O)c2cc(NC(=O)c3cnccn3)ccc2OC[C@H]2O[C@H](CC(=O)NCC3CC3)CC[C@H]21,/,-12,/,/,/,/
CCCN(CC1CC1)c1nc(C)nc(Nc2c(Cl)cc(Cl)cc2Cl)c1Cl,1,1,89*,-2,86*,-19
COC(=O)c1ccccc1NC1=C/C(=N\S(=O)(=O)c2cccs2)c2ccccc2C1=O,4,1,22,-3,102*,0
COc1cc(/C=C2\SC(=S)N(C(Cc3ccccc3)C(=O)O)C2=O)ccc1O (stereo not drawn),47,15,5,/,9,-10
CN(C)S(=O)(=O)c1cccc(-c2nn(-c3ccccc3)cc2/C=C(\C#N)c2nc3ccccc3[nH]2)c1,-4,2,35,-3,-10,-13
Cc1ccc(C)c(NC(=O)c2ccccc2O)c1,6,/,-8,1,28,-19
SMILES,Rtt109 Vps75,FN deposit inh,SKKanGAS inh,PglD DTNB,CSC inhib,PfHsp90 set2
COc1cc(/C=C2\SC(=S)N(Nc3ncc(C(F)(F)F)cc3Cl)C2=O)ccc1O,20,-7,22,-3,51,106*
O=C(C[C@@H]1C[C@@H]2c3cc(NC(=O)c4ccc5c(c4)OCO5)ccc3O[C@@H]2[C@@H](CO)O1)NC1CCCC1,/,-19,/,-6,/,/
CCc1ccc(C(=O)Cn2ncc(Cl)c(Cl)c2=O)cc1,5,/,-15,1,-6,0
CCCN1C[C@@H](C)[C@@H](OC)CN(C)C(=O)c2cc(NC(=O)CC(F)(F)F)ccc2OC[C@@H]1C,/,-11,/,/,/,/
Cc1cc(Nc2ccccc2)n(-c2nc3ccccc3[nH]2)n1,1,/,114*,-2,-16,-17
Cc1cc(CN2C(=O)c3ccccc3C2=O)no1,57*,-1,2,4,-5,7
O=C(Nc1cccc(Cl)c1)Nc1csc([N+](=O)[O-])c1,1,7,51*,-3,?,37
COC(=O)c1cc(=O)n(Cc2ccc(OC)c(OC)c2)c(=Nc2ccc(F)cc2)s1,3,-3,8,-3,97*,14
Cc1occc1-c1nnc(-c2cc([N+](=O)[O-])cc([N+](=O)[O-])c2)o1,-9,/,9,/,-5,106*
CCCNC(=O)C[C@@H]1CC[C@H]2[C@@H](COC[C@H](O)CN2C(=O)Nc2c(C)noc2C)O1,/,-5,/,13,/,/
COc1cc(C(=O)NC(=S)NNC(=O)c2ccc3c(c2)OCO3)cc(OC)c1OC,8,-9,70*,4,15,13
O=C(CNC(=O)C1COc2ccccc2O1)N/N=C/c1ccc(O)cc1O (stereo not drawn),1,14,9,/,78*,2
O=C(CN1CCOCC1)Nc1cccc(C(=O)Nc2cccc(C(F)(F)F)c2)c1,-1,-3,1,-1,-12,-77
CCN(CC(=O)Nc1ccccc1C(F)(F)F)C(=O)c1cc(-c2ccccc2)nn1-c1ccccc1,/,1,51*,/,/,0
COc1ccc(Cl)cc1NC(=O)CSc1nc(N2CCOCC2)nc(N2CCOCC2)n1,0,4,6,-3,-2,18
N#Cc1c(N)nc2c(c1-c1ccccc1)CCCC2,1,-2,-6,4,-18,/
CN1C(=O)c2cc(NC(=O)c3ccccc3Cl)ccc2OC[C@H]2O[C@@H](CC(=O)O)CC[C@H]21,/,-10,/,-3,/,/
CC(C)COc1ccc(-c2nnc(-c3ccco3)o2)cc1,0,/,38,4,-3,/
